Compound activity deposited in PubChem BioAssay by several laboratories.
Compounds with a hit are over-represented: about 2.5% of the library has one in this group of screens.
SENP1 FRET inh – human SENP1 catalytic domain inhibitors, primary screen, biochemical, FRET, uHTS | inhibition, % at 10 µM | recombinant SENP1 catalytic domain, CyPet-SUMO1-YPet FRET cleavage | 360,000 tested, 0.21% active;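 active = inhibition at least 30% at 10 µM, raw YFP signal under a set limit, fluorescence ratio 0.5 to 1.5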;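 note: 0% = enzyme with DMSO and 100% = no enzyme wells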
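Test system: hSENP1 catalytic domain, recombinant; Amount: 20 pM final SENP1 enzyme; Medium: Tris pH 8 buffer plus EDTA, NaCl, BME, BSA, NP40, catalase; Schedule: 50 min enzyme reaction, room temperature, light-protected; Technique: FRET fluorescence in CFP and YFP emission channels; Controls: no-enzyme wells low, DMSO-plus-enzyme wells high control.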
ABHD5 PLIN5 PPI – ABHD5-PLIN5 interaction inhibitors, primary screen, cell lysate, split luciferase complementation, luminescence. 360,000 tested, 0.78% active. AID 602281, 2012. inhibition, % at 4 µM. Split G. princeps luciferase complementation, 4 h;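 active = inhibition above the mean inhibition across every tested compound plus 3 SD, cut at about 22% in these data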;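 note: 0% = DMSO only wells and the 100% control is not disclosed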
GRK2 inh – compounds blocking aptamer binding on GRK2 – biochemical, human GRK2, bead flow cytometry, HTS, primary screen. Beta-adrenergic receptor kinase 1 (Homo sapiens), P25098. FAM-aptamer displacement from GRK2. inhibition of aptamer binding, % at 10 µM. 330,000 tested, 0.59% active;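 active = inhibition of aptamer binding above 40%, roughly 3 SD of noise, on plates passing a quality check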;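 note: median bead fluorescence of bound FAM aptamer so fluorescent compounds give negative values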
NadD inh – inhibitors of S. aureus NadD, primary screen, biochemical, colorimetric, uHTS | purified NadD enzyme, colorimetric absorbance read-out | inhibition, % at 20 µM | 360,000 tested, 0.78% active | AID 602399, 2012; in the data active = inhibition above about 26%
Beta2AR agonist – beta2AR agonists driving receptor internalization, primary screen, cell-based, FAP fluorogen, flow cytometry; Am2.2-beta2AR cells; response, % (no concentration beside the values); 340,000 tested, 0.43% active; AID 504454, 2011;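 active = response above a set limit, near 3 SD of response in nonfluorescent compounds, cut at about 42% in these data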
Target sequence (P07550 whole entry, looked up): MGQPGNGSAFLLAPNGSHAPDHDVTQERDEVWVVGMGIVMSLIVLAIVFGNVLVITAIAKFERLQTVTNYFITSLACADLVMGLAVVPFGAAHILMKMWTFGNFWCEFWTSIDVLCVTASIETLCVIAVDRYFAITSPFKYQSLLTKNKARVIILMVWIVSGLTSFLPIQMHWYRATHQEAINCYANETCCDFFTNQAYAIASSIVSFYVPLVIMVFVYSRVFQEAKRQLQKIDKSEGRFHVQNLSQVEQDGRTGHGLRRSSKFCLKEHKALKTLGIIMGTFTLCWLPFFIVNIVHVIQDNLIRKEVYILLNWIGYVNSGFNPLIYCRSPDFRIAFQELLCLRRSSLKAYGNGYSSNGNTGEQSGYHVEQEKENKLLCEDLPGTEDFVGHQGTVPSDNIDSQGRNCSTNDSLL
* = called active by the depositor; nt = no result shown; ! = not confirmed by another sample.

SMILES	SENP1 FRET inh	ABHD5 PLIN5 PPI	GRK2 inh	NadD inh	Beta2AR agonist
Cc1ccccc1NC(=O)Cc1nc(COC(=O)c2cc([N+](=O)[O-])ccc2N)cs1	-11	1	55*	5	11
CS(=O)(=O)N(CC(=O)NCc1ccco1)c1ccc(OCc2ccccc2)cc1	0	-1	2	-3	-2
Cc1c(CCCl)c(Cl)n2c(nc3ccccc32)c1C#N	-26	11	nt	0	57*
COc1ccccc1N1CCN(/N=C/c2ccc([N+](=O)[O-])cc2)CC1	-2	0	1	4	3
CN(C)CCCN(C(=O)COc1ccccc1)c1nc2c(F)cccc2s1	2	7	0	-7	-5
Cc1ccc(CC(=O)Nc2cccc(C(=O)Nc3c(C)n(C)n(-c4ccccc4)c3=O)c2)cc1C	-1	0	nt	9	nt
CCCS(=O)(=O)c1nnnn1-c1cccc(OC)c1	1	43*	1	-3	23
Cc1cccc(-c2n[nH]c(=S)n2/N=C/c2ccc(C)o2)c1	2	-8	47*	-1	-2
COc1ccccc1N1CCN(/N=C/c2ccccc2C(=O)O)CC1	1	-15	2	5	-2
Cc1cc(-c2nnc(CCC(=O)N3CCN(Cc4cccc(F)c4)CC3)o2)c(C)o1	-5	-7	0	-2	-7
O=[N+]([O-])c1c(Nc2ccccc2O)cc(Cl)c2nonc12	4	63*	12	9	105*
Cc1ccc2cc(C(c3nnnn3C3CCCC3)N(Cc3ccco3)Cc3cccs3)c(=O)[nH]c2c1 (centres undefined)	-11	6	3	39*	-4
COc1ccc(/C=C2\SC(=S)N(CCCC(=O)NNC(=O)c3ccccc3O)C2=O)cc1	2	2	3	38*	1
Cc1c(NS(=O)(=O)c2ccc(NC(=O)CCC(=O)O)cc2)c(=O)n(-c2ccccc2)n1C	1	3	0	-5	-6
O=C(CBr)c1ccc([N+](=O)[O-])c(CS(=O)(=O)c2ccc(Cl)cc2)c1	3	27*	8	-2	11
CCCCNC(=O)c1sc(=S)n2c1[nH]c(=O)c1ccc(C(=O)NCCc3ccc(OC)c(OC)c3)cc12	45*	6	1	22	-2
CCOC(=O)c1oc2c(CN3CCN(C)CC3)c(O)c(CC)cc2c(=O)c1-c1nc2ccccc2s1	0	-2	nt	-8	0
Cc1cccc(OCCNS(=O)(=O)c2ccc(Cl)cc2)c1	2	-3	2	-5	-5
CCCCCCCCCCCCCCCC[n+]1cccc(C(=O)N(CC)CC)c1	1	45*!	0	8	15
COc1cc(/C(C)=N/Nc2ccc(C(=O)O)cc2)cc(OC)c1OC	0	1	71*	3	-8
CN(c1ccccc1)S(=O)(=O)c1ccc(NC(=O)c2ccccc2)cc1	3	-3	0	-9	3
COc1cccc(NC(=O)CN(C)C(=O)c2ccc(Cl)c(S(=O)(=O)N3CCCCCC3)c2)c1	2	2	nt	-7	0
Cc1ccc(C)c(N(CC(=O)N/N=C/c2ccc(-c3ccc([N+](=O)[O-])cc3)o2)S(=O)(=O)c2ccccc2)c1	-29	5	5	32*	12
COc1cc(/C=C2/CCC/C(=C\c3cc(O)c(OC)c(Cl)c3)C2=O)cc(Cl)c1O	-5	9	8	50*	-5
CCCCCCCCCCCCCCCC[N+](C)(C)CCN(Cc1ccc(OC)cc1)c1ncccn1	2	18	0	75*	35
CCOC1=C2[C@H](c3ccccc3)N(S(=O)(=O)c3ccc(C)cc3)C(C(C)(C)C)[C@H]2C(C#N)(C#N)C(C#N)(C#N)C1 (some centres undefined)	1	12	nt	34*	nt
Nc1cc(Cl)nc(N/N=C/c2c(O)ccc3ccccc23)n1	48*	0	1	0	10
CSc1ccc(/C=N/S(=O)(=O)c2ccccc2)cc1	0	-1	0	-5	6
Cc1ccc(OS(=O)(=O)c2ccc(N3C(=O)CCC3=O)cc2)cc1	1	1	0	1	3
